Measured values reported in PMC5621377 (Clinical cancer research : an official journal of the …, 2016).
“Also recorded” adds a separate entry of the source.

Key:
Jeko-1 MCL xenograft = conditions: doses comparable to those achievable in humans; cited from earlier work
neuroblastoma cell lines = conditions: in vitro, dose-dependent; cited from earlier work
[1] = Pharmacokinetics, plasma LC-MS/MS, non-compartmental analysis; type: in vivo, human
Summary of the method: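 Oral daily dosing at 50–1,200 mg/day. On Cycle 1 Days 1 and 18/21, blood was drawn pre-dose and at 0.5, 1, 2, 4, 6, 8 and 24 h, with further trough days. Parent drug and a metabolite in plasma were measured by validated LC-MS/MS (LLOQ 1.0 ng/mL). Non-compartmental analysis was used. Dose proportionality was fitted as ln(Cmax or AUC0–24) = α + β ln(dose). T1/2,acc came from the accumulation ratio; steady state was judged from troughs.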

[2] = system: Rb+ advanced solid tumors or lymphomas; test: Clinical activity, radiographic response; type: in vivo, human
Summary of the method: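 Oral test compound given daily on a 3-weeks-on/1-week-off schedule (50–1,200 mg/day) or a continuous 28-day schedule (600 mg/day). Response was assessed by CT or MRI per RECIST 1.0 for solid tumors or IWG criteria for lymphomas. Scans were done at the end of every second cycle for six cycles, then every third cycle, and at end of treatment. Patients receiving at least one dose were included; analyses were descriptive.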

[3] = system: patients with Rb+ advanced solid tumors or lymphomas; test: Phase I dose escalation: DLT and MTD/RDE determination; type: in vivo

For CN(C)C(=O)c1cc2cnc(Nc3ccc(N4CCNCC4)cn3)nc2n1C1CCCC1 [ribociclib], the “tumor response in xenograft” value (Jeko-1 MCL xenograft) is given as “complete regressions”, the “concentration with marked accumulation of cells in G0/G1 phase” value (neuroblastoma cell lines) is given as “above 100 nmol/L” and the “mean effective half-life based on accumulation ratio (T1/2, acc)” value ([1]; at the RDE (600 mg/day 3-weeks-on/1-week-off), oral) is given as 32.6 h. For the same molecule, the “dose proportionality of Cmax and AUC” value ([1]; dose range 50–1,200 mg/day) was “slightly higher than dose proportional; also recorded: slightly more than proportional to dose”, the Tmax ([1]; human, plasma, po) was 1 to 5 h and the “steady state reached by” value ([1]; trough concentrations after repeated daily dosing) was roughly 8 days. For the same molecule, the “patients with best response of stable disease” value ([2]; 132 patients) was 43, the “stable disease as best overall response by RECIST, patients” value ([2]; 132 patients) was 41 and the “stable disease as best overall response per IWG, patients” value ([2]; 132 patients) was “two”. The partial response rate ([2]; 132 patients, RECIST) was 2.3%, the “stable disease as best overall response, rate” value ([2]; RECIST plus IWG, 132 patients) was 32.6% and the time on therapy ([2]; one patient with teratoma, 400 mg/day 3-weeks-on/1-week-off) was 100 weeks. The time on therapy ([2]; patient with liposarcoma, 600 mg/day continuous, past cut-off date) was 102 weeks, the “maximum tolerated dose (MTD)” value ([3]; 3-weeks-on/1-week-off schedule) was 900 mg/day and the “recommended dose for expansion (RDE)” value ([3]; human, in vivo, 28 days) was 600 mg/day. The “number of dose-limiting toxicities during Cycle 1” value ([3]; in vivo) was “Nine”.
